From ChEMBL document CHEMBL2057140, “Design, synthesis, biological evaluation and molecular modeling of novel 1,3,4-oxadiazole derivatives based on Vanillic acid as potential immunosuppressive agents” (Bioorg Med Chem, 2012)
Active and inactive are the calls of the source. The rule behind the calls is not given here.

What was measured:
[1] = Cytotoxicity against BALB/c mouse lymph node cells after 24 hrs by MTT assay; format: cell-based
Outline: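 Fresh BALB/C mouse lymph node cells, 5 × 10⁵ per well, given compounds at […] for 24 h at 37 °C, 5% CO₂; untreated cells served as control. MTT (4 mg/mL in PBS) added for the final 4 h, formazan dissolved in DMSO, absorbance read at 570 nm; CC₅₀ reported with SD.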

[2] = Immunosuppressive activity in BALB/c mouse T cells assessed as inhibition of ConA-induced T cell proliferation incubated 24 hrs post ConA-induction for 72 hrs by MTT assay; format: functional, cell-based
Outline: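 BALB/C lymph node cells, 5 × 10⁵ per well, stimulated with ConA at […] for 24 h, then left untreated or given compounds for 72 h. MTT (4 mg/mL in PBS) added for the last 4 h; proliferation read by MTT and IC₅₀ reported with SD.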

[3] = tested on: T-cell; assay: Selectivity index ratio of CC50 for BALB/c mouse lymph node cells to IC50 for BALB/c mouse ConA-induced T cell proliferation; format: functional
Outline: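 Ratio of the lymph node cell CC₅₀ from the 24 h MTT cytotoxicity assay to the IC₅₀ against ConA-stimulated proliferation from the 72 h MTT assay.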

[4] = biological target: Phosphatidylinositol 4,5-bisphosphate 3-kinase catalytic subunit gamma isoform (Homo sapiens, UniProt P48736); assay: Inhibition of PI3Kgamma after 4 hrs
[5] = tested on: T-cell; assay: Induction of apoptosis in BALB/c mouse ConA-activated T cells assessed as early apoptotic cells at 0.25 uM incubated 24 hrs-post ConA-activation for 24 hrs by AnnexinV-FITC based flow cytometry relative to vehicle treated control; format: functional
Outline: (§1)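 Lymph node cells, 3 × 10⁶ per well, stimulated with ConA at […] for 24 h, then exposed to compound at 0.25, 2.5 or 25 µM for 24 h. Cells harvested, stained with Annexin V-FITC and propidium iodide, and apoptotic fraction measured by flow cytometry.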

[6] = tested on: T-cell; assay: Induction of apoptosis in BALB/c mouse ConA-activated T cells assessed as early apoptotic cells at 2.5 uM incubated 24 hrs-post ConA-activation for 24 hrs by AnnexinV-FITC based flow cytometry relative to vehicle treated control; format: functional; outline: as §1
[7] = tested on: T-cell; assay: Induction of apoptosis in BALB/c mouse ConA-activated T cells assessed as early apoptotic cells at 25 uM incubated 24 hrs-post ConA-activation for 24 hrs by AnnexinV-FITC based flow cytometry relative to vehicle treated control; format: functional; outline: as §1
[8] = tested on: T-cell; assay: Induction of apoptosis in BALB/c mouse ConA-activated T cells incubated 24 hrs-post ConA-activation for 24 hrs by AnnexinV-FITC based flow cytometry; format: functional; outline: as §1
[9] = organism: Mus musculus; assay: Inhibition of PI3K-mediated AKT inhibition in BALB/c mouse lymph node cells assessed as reduction in ConA-induced IL1 production at 5 uM incubated for 2 hrs prior to ConA-indution measured after 22 hrs by ELISA
Outline: (§2)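 Mouse lymph node cells kept in DMEM with 10% FBS, penicillin and streptomycin at 37 °C, 5% CO₂. Pre-treated with compound at […] or vehicle for 2 h, then with ConA at […] for 22 h. Media centrifuged, and IL-1, IL-6 and IL-10 quantified by mouse ELISA kits.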

[10] = organism: Mus musculus; assay: Inhibition of PI3K-mediated AKT inhibition in BALB/c mouse lymph node cells assessed as reduction in ConA-induced IL6 production at 5 uM incubated for 2 hrs prior to ConA-indution measured after 22 hrs by ELISA; outline: as §2
[11] = organism: Mus musculus; assay: Inhibition of PI3K-mediated AKT inhibition in BALB/c mouse lymph node cells assessed as reduction in ConA-induced IL10 production at 5 uM incubated for 2 hrs prior to ConA-indution measured after 22 hrs by ELISA; outline: as §2

Sequence of Phosphatidylinositol 4,5-bisphosphate 3-kinase catalytic subunit gamma isoform (P48736 whole entry, canonical isoform): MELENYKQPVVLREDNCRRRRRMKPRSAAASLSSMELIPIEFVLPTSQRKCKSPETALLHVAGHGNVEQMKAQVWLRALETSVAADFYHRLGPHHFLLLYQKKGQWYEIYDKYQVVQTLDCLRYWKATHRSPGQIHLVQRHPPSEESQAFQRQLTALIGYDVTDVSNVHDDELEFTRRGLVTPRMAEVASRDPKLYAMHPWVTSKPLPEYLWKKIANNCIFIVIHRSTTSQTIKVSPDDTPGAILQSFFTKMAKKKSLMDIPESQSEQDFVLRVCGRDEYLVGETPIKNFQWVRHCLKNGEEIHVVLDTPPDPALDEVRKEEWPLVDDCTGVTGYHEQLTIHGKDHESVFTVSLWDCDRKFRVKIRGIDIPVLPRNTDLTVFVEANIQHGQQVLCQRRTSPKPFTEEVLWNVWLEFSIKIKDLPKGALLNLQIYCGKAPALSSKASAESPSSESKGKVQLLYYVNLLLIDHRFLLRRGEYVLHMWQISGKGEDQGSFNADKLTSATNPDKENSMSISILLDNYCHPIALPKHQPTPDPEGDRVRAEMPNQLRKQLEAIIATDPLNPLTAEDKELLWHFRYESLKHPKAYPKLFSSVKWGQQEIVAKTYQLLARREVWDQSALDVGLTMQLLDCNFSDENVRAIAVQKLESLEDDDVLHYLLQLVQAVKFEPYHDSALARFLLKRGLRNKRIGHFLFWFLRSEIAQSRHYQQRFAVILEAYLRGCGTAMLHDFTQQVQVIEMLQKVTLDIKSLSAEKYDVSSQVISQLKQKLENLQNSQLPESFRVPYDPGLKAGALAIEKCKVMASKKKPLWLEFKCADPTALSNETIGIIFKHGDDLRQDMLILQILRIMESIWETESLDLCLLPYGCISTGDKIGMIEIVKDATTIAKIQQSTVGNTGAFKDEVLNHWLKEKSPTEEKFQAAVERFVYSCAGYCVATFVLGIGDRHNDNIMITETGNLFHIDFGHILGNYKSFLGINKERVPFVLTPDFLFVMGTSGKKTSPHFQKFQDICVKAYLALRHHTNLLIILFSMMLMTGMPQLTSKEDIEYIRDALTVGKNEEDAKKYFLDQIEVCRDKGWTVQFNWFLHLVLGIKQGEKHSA

Structure (SMILES): COc1cc(-c2nnc(SCc3cccc(Br)c3)o2)ccc1O
- CC50 at 24 h [1]: 382 µM
- IC50 [2]: 48.1 µM
- Ratio CC50/IC50 [3]: 7.95

Structure (SMILES): COc1cc(-c2nnc(SCc3cccc(Br)c3)o2)ccc1OCc1cccc(Br)c1
- CC50 at 24 h [1]: 161 µM
- IC50 [2]: 9.12 µM
- Ratio CC50/IC50 [3]: 17.66

Structure (SMILES): COc1cc(-c2nnc(SCc3ccccc3C)o2)ccc1O
- CC50 at 24 h [1]: 592 µM
- IC50 [2]: 8.42 µM
- Ratio CC50/IC50 [3]: 70.36
- IC50 [4]: 6.48 µM

Structure (SMILES): COc1cc(-c2nnc(SCc3ccccc3C)o2)ccc1OCc1ccccc1C
- CC50 at 24 h [1]: 195 µM
- IC50 [2]: 18.9 µM
- Ratio CC50/IC50 [3]: 15.19

Structure (SMILES): COc1cc(-c2nnc(SCc3ccc(Br)cc3)o2)ccc1OCc1ccc(Br)cc1
- CC50 at 24 h [1]: 225 µM
- IC50 [2]: 17.3 µM
- Ratio CC50/IC50 [3]: 12.99

Structure (SMILES): COc1cc(-c2nnc(SCc3ccc(C)cc3)o2)ccc1O
- CC50 at 24 h [1]: 549 µM
- IC50 [2]: 6.21 µM
- Ratio CC50/IC50 [3]: 88.5
- IC50 [4]: 7.41 µM

Structure (SMILES): COc1cc(-c2nnc(SCc3ccc(C)cc3)o2)ccc1OCc1ccc(C)cc1
- CC50 at 24 h [1]: 275 µM
- IC50 [2]: 9.06 µM
- Ratio CC50/IC50 [3]: 30.38

Structure (SMILES): COc1cc(-c2nnc(SCc3ccccc3Br)o2)ccc1O
- CC50 at 24 h [1]: 363 µM
- IC50 [2]: 17.8 µM
- Ratio CC50/IC50 [3]: 20.42

Structure (SMILES): COc1cc(-c2nnc(SCc3cccc([N+](=O)[O-])c3)o2)ccc1O
- CC50 at 24 h [1]: 392 µM
- IC50 [2]: 16 µM
- Ratio CC50/IC50 [3]: 24.59

Structure (SMILES): COc1cc(-c2nnc(SCc3ccc(F)cc3F)o2)ccc1OCc1ccc(F)cc1F
- CC50 at 24 h [1]: 182 µM
- IC50 [2]: 12.9 µM
- Ratio CC50/IC50 [3]: 14.1

Structure (SMILES): COc1cc(-c2nnc(SCc3ccccc3)o2)ccc1OCc1ccccc1
- CC50 at 24 h [1]: 197 µM
- IC50 [2]: 13.3 µM
- Ratio CC50/IC50 [3]: 14.79

Structure (SMILES): COc1cc(-c2nnc(SCc3ccc(F)cc3F)o2)ccc1O
- CC50 at 24 h [1]: 520 µM
- IC50 [2]: 9.69 µM
- Ratio CC50/IC50 [3]: 53.67

Structure (SMILES): COc1cc(-c2nnc(SCc3ccc(Cl)cc3)o2)ccc1O
- CC50 at 24 h [1]: 480 µM
- IC50 [2]: 11.1 µM
- Ratio CC50/IC50 [3]: 43.35

Structure (SMILES): COc1cc(-c2nnc(SCc3ccccc3)o2)ccc1O
- CC50 at 24 h [1]: 211 µM
- IC50 [2]: 1.25 µM
- Ratio CC50/IC50 [3]: 168.83
- IC50 [4]: 1.34 µM
- Activity [5]: 2.43%
- Activity [6]: 4.34%
- Activity [7]: 4.98%
- Activity [8]: Dose-dependent effect
- inhibition [9]: Active
- inhibition [10]: Active
- inhibition [11]: Active

Structure (SMILES): COc1cc(-c2nnc(SCc3cc(F)cc(F)c3)o2)ccc1OCc1cc(F)cc(F)c1
- CC50 at 24 h [1]: 266 µM
- IC50 [2]: 14.4 µM
- Ratio CC50/IC50 [3]: 18.49

Structure (SMILES): COc1cc(-c2nnc(SCc3ccc([N+](=O)[O-])cc3)o2)ccc1O
- CC50 at 24 h [1]: 688 µM
- IC50 [2]: 14.2 µM
- Ratio CC50/IC50 [3]: 48.6

Structure (SMILES): COc1cc(-c2nnc(SCc3ccc(F)cc3)o2)ccc1O
- CC50 at 24 h [1]: 685 µM
- IC50 [2]: 8.19 µM
- Ratio CC50/IC50 [3]: 83.62

Structure (SMILES): COc1cc(-c2nnc(SCc3ccccc3[N+](=O)[O-])o2)ccc1O
- CC50 at 24 h [1]: 331 µM
- IC50 [2]: 9.6 µM
- Ratio CC50/IC50 [3]: 34.45

Structure (SMILES): COc1cc(-c2nnc(SCc3ccccc3Br)o2)ccc1OCc1ccccc1Br
- CC50 at 24 h [1]: 151 µM
- IC50 [2]: 8.71 µM
- Ratio CC50/IC50 [3]: 17.33

Structure (SMILES): COc1cccc(COc2ccc(-c3nnc(SCc4cccc(OC)c4)o3)cc2OC)c1
- CC50 at 24 h [1]: 242 µM
- IC50 [2]: 10.1 µM
- Ratio CC50/IC50 [3]: 24.04

Structure (SMILES): COc1cc(-c2nnc(SCc3ccccc3F)o2)ccc1O
- CC50 at 24 h [1]: 474 µM
- IC50 [2]: 5.79 µM
- Ratio CC50/IC50 [3]: 81.82

Structure (SMILES): COc1cc(-c2nnc(SCc3cccc([N+](=O)[O-])c3)o2)ccc1OCc1cccc([N+](=O)[O-])c1
- CC50 at 24 h [1]: 168 µM
- IC50 [2]: 12.2 µM
- Ratio CC50/IC50 [3]: 13.75

Structure (SMILES): COc1cc(-c2nnc(SCc3ccccc3Cl)o2)ccc1OCc1ccccc1Cl
- CC50 at 24 h [1]: 144 µM
- IC50 [2]: 10.6 µM
- Ratio CC50/IC50 [3]: 8.67

Structure (SMILES): C/C=C/C[C@@H](C)[C@@H](O)[C@H]1C(=O)N[C@@H](CC)C(=O)N(C)CC(=O)N(C)[C@@H](CC(C)C)C(=O)N[C@@H](C(C)C)C(=O)N(C)[C@@H](CC(C)C)C(=O)N[C@@H](C)C(=O)N[C@H](C)C(=O)N(C)[C@@H](CC(C)C)C(=O)N(C)[C@@H](CC(C)C)C(=O)N(C)[C@@H](C(C)C)C(=O)N1C [CYCLOSPORINE]
- Ratio CC50/IC50 [3]: 82.19

Structure (SMILES): COc1cc(-c2nnc(SCc3ccc(Br)cc3)o2)ccc1O
- CC50 at 24 h [1]: 455 µM
- IC50 [2]: 8.83 µM
- Ratio CC50/IC50 [3]: 51.58

Structure (SMILES): COc1cc(-c2nnc(SCc3ccccc3Cl)o2)ccc1O
- CC50 at 24 h [1]: 564 µM
- IC50 [2]: 8.43 µM
- Ratio CC50/IC50 [3]: 66.94

Structure (SMILES): COc1cc(-c2nnc(SCc3cccc(Cl)c3)o2)ccc1O
- CC50 at 24 h [1]: 470 µM
- IC50 [2]: 8.29 µM
- Ratio CC50/IC50 [3]: 56.74

Structure (SMILES): COc1cc(-c2nnc(SCc3ccc(Cl)cc3)o2)ccc1OCc1ccc(Cl)cc1
- CC50 at 24 h [1]: 136 µM
- IC50 [2]: 17.2 µM
- Ratio CC50/IC50 [3]: 5

Structure (SMILES): COc1cc(-c2nnc(SCc3ccc(F)cc3)o2)ccc1OCc1ccc(F)cc1
- CC50 at 24 h [1]: 153 µM
- IC50 [2]: 12.9 µM
- Ratio CC50/IC50 [3]: 11.89

Structure (SMILES): COc1cc(-c2nnc(SCc3ccc([N+](=O)[O-])cc3)o2)ccc1OCc1ccc([N+](=O)[O-])cc1
- CC50 at 24 h [1]: 156 µM
- IC50 [2]: 7.6 µM
- Ratio CC50/IC50 [3]: 20.48

Structure (SMILES): COc1cc(-c2nnc(SCc3cccc(Cl)c3)o2)ccc1OCc1cccc(Cl)c1
- CC50 at 24 h [1]: 178 µM
- IC50 [2]: 15.8 µM
- Ratio CC50/IC50 [3]: 11.23

Structure (SMILES): COc1cc(-c2nnc(SCc3c(F)cccc3F)o2)ccc1O
- CC50 at 24 h [1]: 575 µM
- IC50 [2]: 10.1 µM
- Ratio CC50/IC50 [3]: 57.1

Structure (SMILES): COc1cc(-c2nnc(SCc3ccccc3F)o2)ccc1OCc1ccccc1F
- CC50 at 24 h [1]: 171 µM
- IC50 [2]: 4.76 µM
- Ratio CC50/IC50 [3]: 35.89
- IC50 [4]: 5.12 µM
- inhibition [9]: Active
- inhibition [10]: Active
- inhibition [11]: Active

Structure (SMILES): COc1cccc(CSc2nnc(-c3ccc(O)c(OC)c3)o2)c1
- CC50 at 24 h [1]: 389 µM
- IC50 [2]: 7.41 µM
- Ratio CC50/IC50 [3]: 52.55
- IC50 [4]: 2.87 µM

Structure (SMILES): COc1cc(-c2nnc(SCc3c(F)cccc3F)o2)ccc1OCc1c(F)cccc1F
- CC50 at 24 h [1]: 179 µM
- IC50 [2]: 5.22 µM
- Ratio CC50/IC50 [3]: 34.21
- IC50 [4]: 5.74 µM
